We go through ten compounds from ChEMBL document CHEMBL1134791, “2- and 3-substituted 1,4-naphthoquinone derivatives as subversive substrates of trypanothione reductase and lipoamide dehydrogenase from Trypanosoma cruzi: synthesis and correlation between redox cycling activities and in vitro cytotoxicity” (J Med Chem, 2001).

Activity calls are given as the source filed them. The rule behind the calls is not given here.

Experiment [1] relates to Leishmania donovani. Description: In vitro antiparasitic activity against Leishmania donovani was tested by sigmoidal regression analysis. It is filed as functional. In short, it runs like this: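 Mouse peritoneal macrophages (female CD1, starch-elicited, harvested 24 h) infected with L. donovani amastigotes (strain MHOM/ET/67/L82, hamster spleen) or T. cruzi Y-strain trypomastigotes (5:1, from MDCK overlay). Infected cells exposed to a 3-fold dilution series in quadruplicate for 5 days (L. donovani) or 3 days (T. cruzi). Giemsa-stained slides scored for % macrophages cleared of amastigotes versus untreated cultures. ED50 by sigmoidal regression.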

For experiment [2], the system named is Trypanosoma cruzi. The experiment is described as follows: Vmax is the maximum velocity of the TcLipDH (Trypanosoma cruzi lipoamide dehydrogenase) catalyzed NADH oxidation. The procedure, abridged: (§1)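 Recombinant TcLipDH expressed in E. coli, 0.1–2.5 µg/mL. 50 mM potassium phosphate, 1 mM EDTA, pH 7.0, 31 °C, with 100 µM NADH and naphthoquinone varied from 10 µM to 1.2 mM. DMSO was constant in all assays. NADH decrease followed at 340 nm. Km, Vmax and kcat came from Lineweaver-Burk plots, with kcat/Km derived. At least duplicate.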

Experiment [3] concerns Trypanosoma cruzi. Description: The Michaelis-Menten constant for NADH oxidation by TcLipDH (Trypanosoma cruzi lipoamide dehydrogenase).
The target of experiment [4] is T1, Dihydrolipoyl dehydrogenase, mitochondrial (Sus scrofa) (UniProt P09623).
T1 sequence (whole entry): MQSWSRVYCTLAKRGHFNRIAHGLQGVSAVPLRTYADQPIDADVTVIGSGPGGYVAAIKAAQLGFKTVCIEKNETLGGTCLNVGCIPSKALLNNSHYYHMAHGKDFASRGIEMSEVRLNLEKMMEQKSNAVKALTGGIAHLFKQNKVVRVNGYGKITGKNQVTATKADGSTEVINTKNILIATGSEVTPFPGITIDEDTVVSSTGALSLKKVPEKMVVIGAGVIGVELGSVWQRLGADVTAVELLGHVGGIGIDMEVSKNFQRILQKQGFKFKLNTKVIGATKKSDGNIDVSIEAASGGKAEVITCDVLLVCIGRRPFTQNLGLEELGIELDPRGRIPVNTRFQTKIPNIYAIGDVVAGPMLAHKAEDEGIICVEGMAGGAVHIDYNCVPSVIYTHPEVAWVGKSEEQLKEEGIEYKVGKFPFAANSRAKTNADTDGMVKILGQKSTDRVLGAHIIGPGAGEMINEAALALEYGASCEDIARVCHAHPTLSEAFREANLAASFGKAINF
Description: The second order rate constant of the pig heart LipDH (lipoamide dehydrogenase) catalyzed NADH oxidation. The procedure, abridged: (§2)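 Recombinant T. cruzi LipDH (E. coli, purified) or pig heart LipDH, 0.1–2.5 µg/mL. Buffer was 50 mM potassium phosphate, 1 mM EDTA, pH 7.0, with 100 µM NADH and naphthoquinone at 10 µM–1.2 mM; all assays carried equal DMSO. Run at 31 °C, started with enzyme, NADH decrease followed at 340 nm. Km and Vmax from Lineweaver–Burk plots. At least duplicate.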

Experiment [5] relates to Trypanosoma cruzi. Description: The second oder rate constant of the TcLipDH (Trypanosoma cruzi lipoamide dehydrogenase) catalyzed NADH oxidation. In short, it runs like this:
as §2

For experiment [6], the system named is Dihydrolipoyl dehydrogenase (Trypanosoma cruzi). Description: The second order rate constant of the TcLipDH (Trypanosoma cruzi lipoamide dehydrogenase) catalyzed NADH oxidation.
Experiment [7] deals with T1, Dihydrolipoyl dehydrogenase, mitochondrial (Sus scrofa). Description: Ratio of cytochrome c reduction and NADH oxidation by pig heart LipDH (lipoamide dehydrogenase) at 50 uM concentration, in cytochrome c assay. The procedure, abridged:
(§3)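 T. cruzi or pig heart LipDH in 50 mM potassium phosphate pH 7.0 with 100 µM NADH, 50 µM cytochrome c and 50 µM naphthoquinone at 31 °C. Cytochrome c reduction read at 550 nm; NADH oxidation measured at 340 nm in the same conditions without cytochrome c. One-electron reduction % = cytochrome c rate ÷ (2 × NADH rate). At least duplicate.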

Experiment [8] has as its system Trypanosoma cruzi. Description: Ratio of cytochrome c reduction and NADH oxidation by TcLipDH (Trypanosoma cruzi lipoamide dehydrogenase) at 50 uM concentration, in cytochrome c assay. In short, it runs like this:
as §3

Experiment [9] has as its system Trypanosoma brucei. The experiment is described as follows: In vitro antiparasitic activity against Trypanosoma brucei was tested by sigmoidal regression analysis.
In experiment [10] the test system is Trypanosoma cruzi.
The target of experiment [11] is Trypanothione reductase (Trypanosoma cruzi) (UniProt P28593). Description: The second order rate constant of the TcTR (Trypanosoma cruzi trypanothione reductase) catalyzed […]. The procedure, abridged:
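Recombinant TcTR (0.6 U) in 20 mM Hepes, 1 mM EDTA, 0.15 M KCl, pH 7.25 at 22 °C, with 200 µM NADPH and naphthoquinone at five concentrations (0–100 µM) in 1% DMSO. NADPH oxidation at 340 nm; intrinsic oxidase rate not subtracted. Km and Vmax from nonlinear Michaelis–Menten fit; kcat and kcat/Km calculated.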

For experiment [12] the target is unchanged. Description: Rate of NADPH oxidation by TcTR in presence of 100 uM NQ was determined in comparison to intrinsic oxidase activity. In short, it runs like this:
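Quinone reductase activity of recombinant TcTR measured as NADPH oxidation at 340 nm. Buffer was 20 mM Hepes, 1 mM EDTA, 0.15 M KCl, pH 7.25, with 250 µM NADPH at 25 °C. Rate with naphthoquinone (100 µM for line 8, 25 µM for line 9) divided by intrinsic oxidase rate of enzyme plus NADPH alone. Mean of at least two measurements.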

The subject of experiment [13] is Trypanosoma cruzi. The experiment is described as follows: The second order rate constant of the TcLipDH (Trypanosoma cruzi lipoamide dehydrogenase) catalyzed NADH oxidation. In short, it runs like this:
as §1

Experiment [14] deals with Trypanosoma brucei. Description: In vitro antiparasitic activity against Trypanosoma brucei was tested by sigmoidal regression analysis at 30 uM; IA is inactive. The class given is functional, organism-based. In short, it runs like this: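 T. b. brucei S427 bloodstream trypomastigotes at 2 × 10⁵/mL in HMI-18 medium, in triplicate, with a 3-fold dilution series starting at 30 µM. Incubated 3 days at 37 °C in 5% CO₂. Pentamidine served as positive control. Viability read by tetrazolium colorimetric assay on day 3. ED50 by sigmoidal regression.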

The target of experiment [15] is T1, Dihydrolipoyl dehydrogenase, mitochondrial (Sus scrofa). Description: Second order rate constant of the pig heart LipDH (lipoamide dehydrogenase) catalyzed NADH oxidation. The procedure, abridged:
as §2

The target is the same in experiment [16]. The experiment is described as follows: Ratio of cytochrome c reduction and NADH oxidation by pig heart LipDH (pig heart lipoamide dehydrogenase) at 50 uM concentration, cytochrome c assay. The procedure, abridged: as §3

Trypanothione reductase (Trypanosoma cruzi), sequence (P28593 whole entry, looked up): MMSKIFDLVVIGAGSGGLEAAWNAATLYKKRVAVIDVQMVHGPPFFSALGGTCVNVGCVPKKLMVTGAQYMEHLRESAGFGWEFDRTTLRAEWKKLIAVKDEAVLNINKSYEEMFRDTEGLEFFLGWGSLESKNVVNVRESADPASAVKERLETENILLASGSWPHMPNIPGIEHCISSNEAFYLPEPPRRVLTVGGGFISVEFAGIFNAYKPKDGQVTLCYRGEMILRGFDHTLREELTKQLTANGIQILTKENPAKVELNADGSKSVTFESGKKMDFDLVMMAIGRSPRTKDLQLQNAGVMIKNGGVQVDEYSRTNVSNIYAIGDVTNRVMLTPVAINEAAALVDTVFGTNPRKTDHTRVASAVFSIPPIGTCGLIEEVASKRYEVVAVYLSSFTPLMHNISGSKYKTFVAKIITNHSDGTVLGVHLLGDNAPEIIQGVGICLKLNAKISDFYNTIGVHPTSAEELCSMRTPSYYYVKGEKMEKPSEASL

`CC1=C(CCCNC(=O)OC(C)(C)C)C(=O)c2c(O)cccc2C1=O` yielded an ED50 in experiment [1] of 10 µM. In [2], the Vmax came out at 8.24 µM/min/mg. For the same compound, the Km in experiment [3] came to 30 µM. The k cat/Km in experiment [4] is 3.5 10e4 M-1 s-1; in experiment [5], 23 10e4 M-1 s-1.

`CC1=C(CCCNC(=O)OC(C)(C)C)C(=O)c2ccccc2C1=O` came in with an ED50 in experiment [1] of 29.4 µM. Besides, the figures for the k cat/Km in [6] and in [4] were 8.4 10e4 M-1 s-1 and 3.4 10e4 M-1 s-1, respectively.

In the case of `CC1=C(CCC(=O)O)C(=O)c2c(O)cccc2C1=O`, the ED50 in experiment [1] came out at 72 µM. The Reduction is 1.6% in [7] and 6.6% in [8]. Also, the k cat/Km in [6] was 10.2 10e4 M-1 s-1; in [4], 2.4 10e4 M-1 s-1.

For `CC1=C(NCCCN2CCN(CCCN)CC2)C(=O)c2ccccc2C1=O`, the ED50 in experiment [9] is greater than 12.5 µM.

`CC1=C(CCC(=O)NCCCN2CCN(CCCNC(=O)CCC3=C(C)C(=O)c4ccccc4C3=O)CC2)C(=O)c2ccccc2C1=O` came in with an ED50 in experiment [1] greater than 46 µM. This compound also registered a x fold in experiment [10] of 1000 µM. In addition, the k cat/Km in [11] is 4.4 10e4 M-1 s-1.

Compound `CC1=C(CCC(=O)NCCCN2CCN(C)CC2)C(=O)c2ccccc2C1=O` had an ED50 in [1] greater than 30 µM. Further, the Reduction in experiment [7] worked out at 0.8%; in experiment [8], 1.6%. Further, the x fold in [12] is 7. Moreover, the k cat/Km in [6] was 3 10e4 M-1 s-1; in [4], 2.6 10e4 M-1 s-1.

Turning to `CC1=C(CCC(=O)NCCCN2CCN(C)CC2)C(=O)c2c(O)cccc2C1=O`, the Reduction in experiment [7] turned out to be 0.6%; in experiment [8] it was 1.9%. Besides, the k cat/Km in [4] was 6.1 10e4 M-1 s-1.

As to `CC1=CC(=O)c2c(O)cccc2C1=O`, the Vmax in [2] came to 22.9 µM/min/mg. Moreover, the Reduction stood at 15.4% in experiment [7] and 26.1% in [8]. The k cat/Km in experiment [13] is 48 10e4 M-1 s-1; in experiment [4], 29 10e4 M-1 s-1. For the same compound, in [3], the Km was found to be 40 µM.

Take `CC1=CC(=O)c2ccccc2C1=O`: the IA entry in [14] is “inactive”. Also, the Reduction was determined as 8.1% in [7] and 12.7% in [8]. Further, the results for the k cat/Km in [11] and in [15] were 1 10e4 M-1 s-1 and 13 10e4 M-1 s-1, respectively. In addition, in experiment [3], the Km was 170 µM.

The compound `CC1=C(CCC(=O)O)C(=O)c2ccccc2C1=O` gave an ED50 in [1] greater than 30 µM. Moreover, the results for the Reduction in experiment [16] and in experiment [8] were 0.5% and 3%, respectively. Further, the k cat/Km in experiment [6] was 6.6 10e4 M-1 s-1; in experiment [15] it was 3.2 10e4 M-1 s-1.
